In paper PMC10246735 (European journal of medicinal chemistry, 2023):

Assays:
[1] = system: LNCaP (AR+) androgen-sensitive human prostate adenocarcinoma cells; experiment: MTT antiproliferative activity assay on LNCaP cells; assay type: cell-based
[2] = system: PC3 (AR−) androgen-insensitive human prostate adenocarcinoma cells; experiment: MTT antiproliferative activity assay on PC3 cells; assay type: cell-based; details: 48 h, read-out: IC50 (concentration of drug inhibiting cell growth by 50%), PC3 (AR−)
[3] = molecular target: recombinant CYP3A4 (Homo sapiens, UniProt P08684); experiment: Equilibrium spectral titration of recombinant CYP3A4; assay type: binding; details: for high spin content: estimated at the end of equilibrium titrations relative to azamulin-bound CYP3A4 (100% high-spin conversion); for Kd: read-out: S50, ligand concentration at half-saturation (equivalent to Kd), 0.1 M phosphate buffer, pH 7.4; for Kd / nH, Hill coefficient: sigmoidal fittings to titration plots, mean of three ± SD
Summary of the method: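 Codon-optimized full-length human CYP3A4 (1.5–2 μM) in 0.1 M phosphate buffer, pH 7.4, with 20% glycerol and 1 mM dithiothreitol, at ambient temperature. DMSO-dissolved ligand added in small aliquots (final solvent <2%). Titration plots were built from difference absorbance spectra. Sigmoidal fits gave S50 (half-saturation ligand concentration, equivalent to Kd) and Hill coefficient; hyperbolic fits gave Kd.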

Sequence of recombinant CYP3A4 (P08684 whole entry): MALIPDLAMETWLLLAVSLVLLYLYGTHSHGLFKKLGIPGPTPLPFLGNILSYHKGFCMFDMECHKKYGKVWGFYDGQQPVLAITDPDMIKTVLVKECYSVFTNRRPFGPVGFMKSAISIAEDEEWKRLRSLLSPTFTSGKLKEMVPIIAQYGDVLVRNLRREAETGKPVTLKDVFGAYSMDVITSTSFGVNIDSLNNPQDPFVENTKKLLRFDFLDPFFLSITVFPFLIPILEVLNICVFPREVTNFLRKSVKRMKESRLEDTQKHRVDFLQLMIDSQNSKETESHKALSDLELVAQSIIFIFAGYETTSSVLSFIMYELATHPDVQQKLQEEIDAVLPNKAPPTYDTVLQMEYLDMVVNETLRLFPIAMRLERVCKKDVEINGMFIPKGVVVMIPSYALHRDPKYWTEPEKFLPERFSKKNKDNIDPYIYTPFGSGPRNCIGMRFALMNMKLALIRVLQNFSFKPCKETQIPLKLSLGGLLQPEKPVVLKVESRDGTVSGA

SMILES	high spin content [3] [%]	Kd [3] [µM]	nH, Hill coefficient [3]	also measured
CC(=O)O[C@]1(C(C)=O)CC[C@H]2[C@@H]3C=C(Cl)C4=CC(=O)[C@@H]5C[C@@H]5[C@]4(C)[C@H]3CC[C@@]21C [CPA, cyproterone acetate, reference compound]				IC50 ([1]; Homo sapiens, LNCaP/AR, 48 h, read-out: IC50 (concentration of drug inhibiting cell growth by 50%), LNCaP (AR+)): 40.7 µM; IC50 [2]: 84.3 µM
C=CC[C@]1(O)CC[C@H]2[C@@H]3CCC4=CC(=O)CC[C@]4(C)[C@H]3CC[C@@]21C [Compound 10, 17α-allyl-androst-4-en-3-one-17β-ol]	70 ± 2	22 ± 4	1.52 ± 0.02	
C[C@]12CCC(=O)C=C1CC[C@@H]1[C@@H]2CC[C@@]2(C)[C@H]1CC[C@@]2(O)C/C=C/C[C@]1(O)CC[C@H]2[C@@H]3CCC4=CC(=O)CC[C@]4(C)[C@H]3CC[C@@]21C [Compound 11, ((E)-17,17’-(but-2-ene-1,4-diyl))bis(androst-4-en-3-one-17β-ol)]	92 ± 4			fold higher affinity for CYP3A4 compared to 15 ([3]; ratio of Kd): 40 fold; fold more potent than the reference drug CPA ([1]; LNCaP (AR+) cells, ratio of IC50): ~ 3.5 times; fold more potent on AR+ LNCaP than AR− PC3 cells ([1]; ratio of IC50 PC3 / LNCaP): ~ 3.7 times
C=CC[C@]1(O)CC[C@H]2[C@@H]3CC[C@H]4CC(=O)CC[C@]4(C)[C@H]3CC[C@@]21C [Compound 14, 17α-allyl-androst-3-one-17β-ol]	71 ± 3	17 ± 2	1.76 ± 0.06	
C[C@]12CCC(=O)C[C@@H]1CC[C@@H]1[C@@H]2CC[C@@]2(C)[C@H]1CC[C@@]2(O)C/C=C/C[C@]1(O)CC[C@H]2[C@@H]3CC[C@H]4CC(=O)CC[C@]4(C)[C@H]3CC[C@@]21C [Compound 15, ((E)-17,17’-(but-2-ene-1,4-diyl))bis(androst-3-one-17β-ol)]	33 ± 3			
